The source of these data is PubChem BioAssay AID504859 (Broad Institute, 2011).

Activity calls are given as the source filed them.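 How the source made its calls: active means tumorsphere count inhibition of at least 15% in the mean or in any single replicate; inactive means the rest.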

The term inhibition denotes the relative decrease from the control value, in per cent.

For this experiment, the system named is SUM159 tumorsphere formation, imaging, 9 days. Nature of the experiment: tumorsphere growth blockade in breast cancer cells – imaging, SUM159, single point, dry powder, set 2, orthogonal assay for breast cancer stem cell project, confirmation (AID 504859). The conditions noted are these: at 20 µM; active compounds read high. Summed up:
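Assay system: SUM159 breast cancer cells forming tumorspheres; Buffer or medium: 5% FBS medium plus 0.5% methylcellulose; Timing: culture at 37 °C, 5% CO2; Measured by: 2x transmitted-light imaging, 9 sites; Plate: Low-attachment wells.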
With `O=C(/C=C/c1ccc(Cl)c(Cl)c1)NC1=NCCS1`, the inhibition was 2.48% (inactive).

`Cc1ccc(/C=C/C(=O)NC2=NCCS2)cc1`: the inhibition is -19.9% (inactive).

In the case of `O=C(/C=C/c1ccc(-c2ccccc2)cc1)NC1=NCCS1`, the inhibition was 20.5%.

For `Cc1csc(NC(=O)c2ccc(COc3ccccc3F)o2)n1`, the inhibition is 1.67% (inactive).

Consider `CC(C)c1ccc(/C=C/C(=O)NC2=NCCS2)cc1`, for which the inhibition was 15.4%.

`CCc1ccc(/C=C/C(=O)NC2=NCCS2)cc1`: the inhibition is 0.128% (inactive).

Take `Cc1csc(NC(=O)c2ccc(COc3ccccc3)o2)n1`: the inhibition was 19.1%.

For `Cc1csc(NC(=O)c2ccc(COc3cccc(OC(F)(F)F)c3)o2)n1`, the inhibition was -1.1% (inactive).

Take `COc1ccc(/C=C/C(=O)NC2=NCCS2)c(OC)c1`: the inhibition was 3.49% (inactive).

With `Cc1csc(NC(=O)c2ccc(COc3cccc(Cl)c3)o2)n1`, the inhibition is 5.07% (inactive).

`O=C(NC1CCCC1)c1ccc(COc2ccccc2)o1`: the inhibition was 11% (inactive).
